# According to article PMC4301073 (ACS Chemical Biology, 2014):
# How the values were obtained:
# HK853 [1] = biological target: T1, HK853 (Thermotoga maritima, UniProt Q9WZV7); test: High-throughput primary FP screen for displacement of ADP-BODIPY; type: binding; details: 20 μM compound
# T1 sequence (Q9WZV7 232-489): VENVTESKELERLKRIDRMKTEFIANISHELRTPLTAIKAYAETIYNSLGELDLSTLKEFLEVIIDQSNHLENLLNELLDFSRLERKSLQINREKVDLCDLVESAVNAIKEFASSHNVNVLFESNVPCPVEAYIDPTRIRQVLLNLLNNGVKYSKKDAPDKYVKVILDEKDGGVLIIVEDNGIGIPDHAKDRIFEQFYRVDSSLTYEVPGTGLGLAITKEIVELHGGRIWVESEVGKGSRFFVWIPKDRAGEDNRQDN
# PhoQ = details: cited from earlier work
# HK853 [2] = biological target: T1, HK853; test: Control FP competition; type: binding
# How it was run: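 Competition format: 25 μM HK853 plus 10 nM ADP-BODIPY probe with 0–1000 μM competing nucleotide and 5% (v/v) DMSO, in 50 mM Tris-HCl pH 7.8, 200 mM KCl, 5 mM MgCl2. Incubation and FP read as for binding, in triplicate. FP plotted against log molar competitor; IC50 from four-parameter logistic fit.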
# B. subtilis 3610 = test: Broth microdilution antimicrobial testing; type: cell-based, Bacillus subtilis; details: for MIC: Bacillus subtilis, 3610, 20 h, read-out: MIC values B. subtilis 3610; for MIC values B. subtilis 3610: n = 2
# How it was run: (§1)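 Serial dilutions in Mueller-Hinton Broth 2, inoculated at 5 × 10^5 cfu/mL; wells ≤5% DMSO. Growth, sterility, DMSO and known-antibiotic controls included; inoculum count checked by plating on MHB 2 agar. Incubated 20 h at 37 °C. MIC taken as lowest concentration with no growth visible to unaided eye.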
# HK853 [3] = biological target: T1, HK853; test: Inhibition of HK853 autophosphorylation activity; type: biochemical
# VicK = biological target: T2, VicK (Streptococcus pneumoniae, UniProt Q8DPL8); test: Inhibition of VicK activity; type: biochemical
# T2 sequence (Q8DPL8 36-449 limits assumed): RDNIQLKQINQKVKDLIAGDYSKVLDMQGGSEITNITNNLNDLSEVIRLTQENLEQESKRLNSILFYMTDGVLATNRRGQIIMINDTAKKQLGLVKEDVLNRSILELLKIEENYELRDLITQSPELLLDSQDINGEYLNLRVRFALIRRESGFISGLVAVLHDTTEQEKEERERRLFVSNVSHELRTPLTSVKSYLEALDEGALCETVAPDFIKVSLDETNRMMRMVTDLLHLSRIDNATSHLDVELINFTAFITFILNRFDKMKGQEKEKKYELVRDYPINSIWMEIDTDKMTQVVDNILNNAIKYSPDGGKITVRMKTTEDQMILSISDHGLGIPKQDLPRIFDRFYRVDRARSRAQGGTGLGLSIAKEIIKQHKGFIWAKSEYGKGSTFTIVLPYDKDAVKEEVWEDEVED
# How it was run: (§2)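 Enzyme (VicK 2 μM; for CheA, 2 μM CheA plus 6 μM CheW) preincubated with test compound 30 min RT, then radioactive ATP mix added. Final: 3 μM ATP [γ-33P] (20 Ci mmol–1), 5% DMSO, 0.1% Triton X-100 in reaction buffer, pH 7.8. Reacted 30 min RT, quenched in SDS loading buffer, run on SDS-PAGE. Radioactive band density normalised to no-inhibitor control; IC50 from four-parameter logistic fit.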
# E. coli DC2 = test: Broth microdilution antimicrobial testing; type: cell-based, Escherichia coli; details: for MIC: Escherichia coli, DC2, 20 h, read-out: MIC values E. coli DC2
# How it was run: as §1
# Vero 76 cells = test: Cytotoxicity testing; type: cell-based, African green monkey; details: DMSO control, n = 2
# CheA = biological target: T3, CheA (Escherichia coli, UniProt P07363); test: Inhibition of CheA activity; type: biochemical
# T3 sequence (P07363 1-654): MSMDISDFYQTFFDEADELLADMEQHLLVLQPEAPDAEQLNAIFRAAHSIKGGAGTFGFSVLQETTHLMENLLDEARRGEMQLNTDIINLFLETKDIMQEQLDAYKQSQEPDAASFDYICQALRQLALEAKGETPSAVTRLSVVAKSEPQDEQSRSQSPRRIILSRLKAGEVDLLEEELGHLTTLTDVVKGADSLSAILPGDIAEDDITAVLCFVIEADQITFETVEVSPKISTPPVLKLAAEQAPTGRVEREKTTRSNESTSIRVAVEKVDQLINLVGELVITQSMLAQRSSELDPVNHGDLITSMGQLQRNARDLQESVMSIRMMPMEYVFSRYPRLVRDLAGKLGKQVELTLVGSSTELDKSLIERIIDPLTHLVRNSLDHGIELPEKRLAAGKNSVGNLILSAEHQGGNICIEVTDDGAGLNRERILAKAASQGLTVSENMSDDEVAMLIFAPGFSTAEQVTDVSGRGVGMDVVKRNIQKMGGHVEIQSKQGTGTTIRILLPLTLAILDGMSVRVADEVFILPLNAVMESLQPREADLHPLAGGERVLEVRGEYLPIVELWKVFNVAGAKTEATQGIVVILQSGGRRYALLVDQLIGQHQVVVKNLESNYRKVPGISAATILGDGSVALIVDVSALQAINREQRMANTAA
# How it was run: as §2
# four HK proteins = details: cited from earlier work
compound,measurement,setting,value
C[C@@H]1C[C@H]2O[C@@H]2/C=C\C=C\C(=O)Cc2c(Cl)c(O)cc(O)c2C(=O)O1 [radicicol],displacement of ADP-BODIPY (1) in primary screening (HTS),HK853 [1],failed to displace ADP-BODIPY (1)
same,difference in selectivity between Hsp90 and PhoQ,PhoQ,> 30 fold
"Nc1ncnc2c1ncn2[C@@H]1O[C@H](COP(=O)(O)OP(=O)(O)OP(=O)(O)O)[C@@H](O)[C@H]1O [ATP (2), adenosine triphosphate]",IC50,HK853 [2],23 ± 1.1 µM
"O=c1cc(-c2ccc(O)c(O)c2)oc2cc(O)cc(O)c12 [Compound 15, luteolin]",MIC,B. subtilis 3610,> 128 µg/mL
same,IC50,HK853 [3],15.1 µM
same,IC50,VicK,216 µM
same,MIC,E. coli DC2,8 µg/mL
"C[S+](C)[O-] [DMSO, dimethyl sulfoxide]",MIC values B. subtilis 3610,B. subtilis 3610; DMSO control,20% (v/v)
same,CC50 Vero 76 Cells,Vero 76 cells,>0.5% (v/v)
same,MIC values E. coli DC2,"E. coli DC2; DMSO control, n = 2",10–20% (v/v)
C=CCNC1=C2C[C@@H](C)C[C@H](OC)[C@H](O)[C@@H](C)/C=C(\C)[C@H](OC(N)=O)[C@@H](OC)/C=C\C=C(/C)C(=O)NC(=CC1=O)C2=O [17-AAG],displacement of ADP-BODIPY (1) in primary screening (HTS),HK853 [1],failed to displace ADP-BODIPY (1)
"O=c1c(-c2ccc(O)cc2)coc2cc(O)cc(O)c12 [Genistein, genistein]",inhibition of HK853 activity in follow-up assays,"HK853 [3]; Supporting Information Table 1, n=1",slight inhibition
"Nc1ncnc2c1ncn2[C@@H]1O[C@H](COP(=O)(O)OP(=O)(O)O)[C@@H](O)[C@H]1O [ADP (3), adenosine diphosphate]",IC50,HK853 [2],27.7 ± 0.9 µM
same,IC50,HK853 [3],2.57 µM
same,increased potency over AMP (9),HK853 [3]; from Table 1 IC50 values of HK inhibition,more than 300 fold
same,IC50,VicK,4.81 µM
same,IC50,CheA,21.5 µM
CN[C@H](CC(C)C)C(=O)N[C@H]1C(=O)N[C@@H](CC(N)=O)C(=O)N[C@H]2C(=O)N[C@H]3C(=O)N[C@H](C(=O)N[C@H](C(=O)O)c4cc(O)cc(O)c4-c4cc3ccc4O)[C@H](O)c3ccc(c(Cl)c3)Oc3cc2cc(c3O[C@@H]2O[C@H](CO)[C@@H](O)[C@H](O)[C@H]2O[C@H]2C[C@](C)(N)[C@H](O)[C@H](C)O2)Oc2ccc(cc2Cl)[C@H]1O [vancomycin],MIC,B. subtilis 3610,0.5 µg/mL
O=C(N[C@H](CO)[C@H](O)c1ccc([N+](=O)[O-])cc1)C(Cl)Cl [chloramphenicol],MIC,B. subtilis 3610,2 to 4 µg/mL
same,MIC,E. coli DC2,0.5 to 1 µg/mL
penicillin,MIC values B. subtilis 3610,"B. subtilis 3610; 20 h at 37 °C, lowest concentration that inhibited visible growth",≤0.06–0.5 μg mL^–1
"N#Cc1c(N)nc2sc(C(=O)Nc3ccc(Br)cc3)c(N)c2c1-c1ccccc1 [TEP, 3,6-diamino-5-cyano-4-phenylthieno[2,3-b]pyridine-2-carboxylic acid (4-bromo-phenyl)-amide]",IC50 values,four HK proteins,low micromolar range
"Nc1ncnc2nc[nH]c12 [adenine (10), adenine]",IC50,HK853 [3],463 µM
"Nc1nc2ccc(OC(F)(F)F)cc2s1 [Compound 12, riluzole]",MIC,B. subtilis 3610,293 µg/mL
same,IC50,VicK,618 µM
same,IC50,CheA,1340 µM
same,MIC,E. coli DC2,128 µg/mL
COC1=C2C[C@@H](C)C[C@H](OC)[C@H](O)[C@@H](C)/C=C(\C)[C@H](OC(N)=O)[C@@H](OC)/C=C\C=C(/C)C(=O)NC(=CC1=O)C2=O [geldanamyin],displacement of ADP-BODIPY (1) in primary screening (HTS),HK853 [1],failed to displace ADP-BODIPY (1)
CC1(C)S[C@@H]2[C@H](NC(=O)[C@H](N)c3ccccc3)C(=O)N2[C@H]1C(=O)O [ampicillin],MIC,E. coli DC2,0.25 µg/mL
